Results as given in ChEMBL document CHEMBL1130202, “Biologically active heteroarotinoids exhibiting anticancer activity and decreased toxicity” (J Med Chem, 1997).
Activity calls are given as the source filed them. The calls are words filed in the database; no cut-off is given here.

What was measured:
Mus musculus [1] = organism: Mus musculus; assay: Approximate day to 10% weight loss in mice at low dose; type: functional
Method in brief: (§1)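 Male B6D2F1 mice dosed daily by gavage in corn oil; body weights followed to termination (day 65, or day 25 for TTNPB 0.01/0.05 mg/kg/day groups) and compared with the matching vehicle group. Value is approximate day of onset of 10% body weight reduction versus vehicle.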

Mus musculus [2] = organism: Mus musculus; assay: Effect of compound on serum triglycerides levels in mice at mid dose 1 on day 29; type: functional
Method in brief: (§2)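 Male B6D2F1 mice were gavaged daily with compound in corn oil at low, mid 1, mid 2 or high dose. Serum triglycerides and circulating white blood cells were measured on the stated day (8, 29, 36, 65). Values are group mean ± SD expressed as % relative to corn-oil vehicle, with significance at p ≤ 0.05.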

Mus musculus [3] = organism: Mus musculus; assay: Approximate day to 10% weight loss in mice at high dose; type: functional; method in brief: as §1
Mus musculus [4] = organism: Mus musculus; assay: Effect of compound on right testicle to body weight ratios in mice at mid dose 1 on day 65; type: functional
Method in brief: (§3)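 Male B6D2F1 mice dosed daily by gavage with compound in corn oil; vehicle 1 (corn oil) controls run to termination on day 65. Low, mid 1, mid 2 and high dose groups, with dosage increases partway through the study. Organ-to-body weight ratios (×1000) taken at necropsy on day 65, reported as mean ± SD for 4 to 8 animals and as % difference from vehicle.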

Mus musculus [5] = organism: Mus musculus; assay: Total dose of 10% weight loss in mice at mid dose 2; type: functional
Mus musculus [6] = organism: Mus musculus; assay: Compound total dose to termination (day 25/65) in mid dose 1; type: functional
Method in brief: (§4)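 Male B6D2F1 mice given daily oral gavage in corn oil; dosages increased during the study (day 30 or day 51 depending on compound). Cumulative dose in mg/kg administered up to termination (day 65, or day 25 for TTNPB 0.01/0.05 mg/kg/day groups).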

Mus musculus [7] = organism: Mus musculus; assay: Effect of compound on adrenal to body weight ratios in mice at mid dose 2 on day 65; type: functional; method in brief: as §3
Mus musculus [8] = organism: Mus musculus; assay: Total dose of 10% weight loss in mice at low dose; type: functional
Mus musculus [9] = organism: Mus musculus; assay: Effect of compound on thymus to body weight ratios in mice at mid dose 2 on day 65; type: functional
Method in brief: (§5)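 Male B6D2F1 mice were dosed daily by gavage in corn oil, with TTNPB given at 0.1–0.8 or 0.01/0.05 mg/kg/day. Thymus-to-body weight ratio (×1000) was taken at necropsy on day 65 against vehicle 1, or on day 25 for the 0.01/0.05 groups against vehicle 2. Mean ± SD of 4–8 animals, reported as % difference from vehicle.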

Mus musculus [10] = organism: Mus musculus; assay: Effect of compound on adrenal to body weight ratios in mice at mid dose 1 on day 65; type: functional; method in brief: as §3
Mus musculus [11] = organism: Mus musculus; assay: Effect of compound on white blood cells levels in mice at mid dose 2 on day 65; type: functional; method in brief: as §2
Mus musculus [12] = organism: Mus musculus; assay: Effect of compound on thymus to body weight ratios in mice at mid dose 1 on day 65; type: functional; method in brief: as §5
Mus musculus [13] = organism: Mus musculus; assay: Compound total dose to termination (day 25/65) in mid dose 2; type: functional; method in brief: as §4
Mus musculus [14] = organism: Mus musculus; assay: Approximate day to 10% weight loss in mice at mid dose 1; type: functional; method in brief: as §1
Mus musculus [15] = organism: Mus musculus; assay: Effect of compound on serum Alkaline phosphatase levels in mice at high dose on day 36; type: functional
Method in brief: (§6)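 Male B6D2F1 mice dosed daily by oral gavage in corn oil at low, mid 1, mid 2 or high dose. Blood sampled on set days (8, 29, 36, 65) for clinical chemistry, serum alkaline phosphatase and triglycerides. Group mean ± SD reported as % relative to vehicle 1; significance p < 0.05 versus corn oil vehicle.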

Mus musculus [16] = organism: Mus musculus; assay: Compound total dose to termination (day 25/65) in high dose; type: functional; method in brief: as §4
Mus musculus [17] = organism: Mus musculus; assay: Effect of compound on Spleen to body weight ratios in mice at low dose on day 65; type: functional; method in brief: as §3
Mus musculus [18] = organism: Mus musculus; assay: Effect of compound on Spleen to body weight ratios in mice at mid dose 1 on day 65; type: functional; method in brief: as §3
CC-B = assay: Relative transcriptional activation activity relative to t-RA; type: functional, Homo sapiens
Method in brief: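 CC-B reporter cells (CC-1 cervical line carrying a CAT gene under a RARE with a tk promoter) were seeded at 4×10^5 cells/well in MEM with nonessential amino acids, pyruvate and 10% FBS, the serum lots having negligible t-RA by HPLC. Triplicate cultures were screened at 10^-6 M with 0.1% DMSO final. After 48 h, CAT activity ([3H]acetyl-CoA) per mg protein was taken as treated/control and expressed relative to t-RA. Average of three experiments.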

Mus musculus [19] = organism: Mus musculus; assay: Enlarged spleen in Gross pathological observations in mice with hypervitaminosis A at high dose with gross observations/total number of mice in group; 0/16; type: functional, organism-based
Mus musculus [20] = organism: Mus musculus; assay: Average number of fractures per mouse at high dose
Mus musculus [21] = organism: Mus musculus; assay: Fracture incidence in mouse at low dose; 0/8
Mus musculus [22] = organism: Mus musculus; assay: Effect of compound on adrenal to body weight ratios in mice at low dose on day 65; type: functional; method in brief: as §3
Mus musculus [23] = organism: Mus musculus; assay: Approximate day to 10% weight loss in mice at mid dose 2; type: functional; method in brief: as §1
Mus musculus [24] = organism: Mus musculus; assay: Effect of compound on right testicle to body weight ratios in mice at mid dose 2 on day 65; type: functional; method in brief: as §3
Mus musculus [25] = organism: Mus musculus; assay: Calculated 30-day maximally tolerated dose based on 10% weight loss in mice at low dose; type: functional
Mus musculus [26] = organism: Mus musculus; assay: Total dose of 10% weight loss in mice at high dose; type: functional
Mus musculus [27] = organism: Mus musculus; assay: Effect of compound on serum triglycerides levels in mice at mid dose 2 on day 29; type: functional; method in brief: as §2
Mus musculus [28] = organism: Mus musculus; assay: Average number of fractures per mouse at low dose
Mus musculus [29] = organism: Mus musculus; assay: Effect of compound on right testicle to body weight ratios in mice at low dose on day 65; type: functional; method in brief: as §3
Mus musculus [30] = organism: Mus musculus; assay: Total dose of 10% weight loss in mice at mid dose 1; type: functional
Mus musculus [31] = organism: Mus musculus; assay: Effect of compound on thymus to body weight ratios in mice at low dose on day 65; type: functional; method in brief: as §5
Mus musculus [32] = organism: Mus musculus; assay: Effect of compound on serum triglycerides levels in mice at high dose on day 29; type: functional; method in brief: as §6
Mus musculus [33] = organism: Mus musculus; assay: Effect of compound on Spleen to body weight ratios in mice at mid dose 2 on day 65; type: functional; method in brief: as §3
Mus musculus [34] = organism: Mus musculus; assay: Effect of compound on serum Alkaline phosphatase levels in mice at low dose on day 65; type: functional; method in brief: as §6
Mus musculus [35] = organism: Mus musculus; assay: Effect of compound on serum Alkaline phosphatase levels in mice at mid dose 2 on day 65; type: functional; method in brief: as §6
Mus musculus [36] = organism: Mus musculus; assay: Calculated 30-day maximally tolerated dose based on 10% weight loss in mice at mid dose 2; type: functional
Mus musculus [37] = organism: Mus musculus; assay: Calculated 30-day maximally tolerated dose based on 10% weight loss in mice at high dose; type: functional
Mus musculus [38] = organism: Mus musculus; assay: Calculated 30-day maximally tolerated dose based on 10% weight loss in mice at mid dose 1; type: functional
Mus musculus [39] = organism: Mus musculus; assay: Average number of fractures per mouse at mid dose 2
Mus musculus [40] = organism: Mus musculus; assay: Effect of compound on serum triglycerides levels in mice at mid dose 1 on day 8; type: functional; method in brief: as §2
Mus musculus [41] = organism: Mus musculus; assay: Skin scaling in mice at mid dose 2 with Hypervitaminosis; 0/16; type: functional, organism-based
Method in brief: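 Male B6D2F1 mice were dosed daily by gavage in corn oil and observed for skin scaling of the ears, mouth, nose, eyelids, feet, tail or ventral body. Results are given as affected animals over animals in the group, with the day of first observation.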

Mus musculus [42] = organism: Mus musculus; assay: Effect of compound on serum Alkaline phosphatase levels in mice at high dose on day 29; type: functional; method in brief: as §6

SMILES: CC(/C=C/C=C(\C)c1ccc2c(c1)C(C)(C)CCO2)=C\C(=O)O
- Activity (Mus musculus [1]): >65
- Activity (Mus musculus [2]): 167.3
- Activity (Mus musculus [3]): 53
- Activity (Mus musculus [4]): 2.9
- Dose (Mus musculus [5]): 732.4 mg/kg
- Total dose (Mus musculus [6]): 414.2 mg/kg
- Activity (Mus musculus [7]): 0.3
- Dose (Mus musculus [8]): >207.1 mg/kg
- Activity (Mus musculus [9]): 1.5
- Activity (Mus musculus [10]): 0.3
- Activity (Mus musculus [11]): 4.51
- Activity (Mus musculus [12]): 1.6
- Total dose (Mus musculus [13]): 828.4 mg/kg
- Activity (Mus musculus [14]): >65
- Activity (Mus musculus [15]): 91.9
- Total dose (Mus musculus [16]): 3106.5 mg/kg
- Activity (Mus musculus [17]): 2.3
- Activity (Mus musculus [18]): 2.5
- Relative activity (CC-B): 50
- Activity (Mus musculus [19]): inactive
- Activity (Mus musculus [20]): 1
- Activity (Mus musculus [21]): inactive
- Activity (Mus musculus [22]): 0.3
- Activity (Mus musculus [23]): 61
- Activity (Mus musculus [24]): 3.3
- Max tolerated dose (Mus musculus [25]): >6.9 mg/kg
- Dose (Mus musculus [26]): 952.8 mg/kg
- Activity (Mus musculus [27]): 159.3
- Activity (Mus musculus [28]): 0
- Activity (Mus musculus [29]): 3.2
- Dose (Mus musculus [30]): >414.2 mg/kg
- Activity (Mus musculus [31]): 1.6
- Activity (Mus musculus [32]): 208.2
- Activity (Mus musculus [33]): 2.7
- Activity (Mus musculus [34]): 115.7
- Activity (Mus musculus [35]): 136.8
- Max tolerated dose (Mus musculus [36]): 24.4 mg/kg
- Max tolerated dose (Mus musculus [37]): 31.8 mg/kg
- Max tolerated dose (Mus musculus [38]): >13.8 mg/kg
- Activity (Mus musculus [39]): 0.6
- Activity (Mus musculus [40]): 97.2
- Activity (Mus musculus [41]): inactive

SMILES: C/C(=C\c1ccc(C(=O)O)cc1)c1ccc2c(c1)C(C)(C)CCO2
- Activity (Mus musculus [42]): 103.1
- Activity (Mus musculus [1]): >65
- Activity (Mus musculus [2]): 175.9
- Activity (Mus musculus [3]): 36
- Activity (Mus musculus [4]): 2
- Dose (Mus musculus [5]): 220.6 mg/kg
- Activity (Mus musculus [7]): 0.3
- Dose (Mus musculus [8]): 147.1 mg/kg
- Activity (Mus musculus [9]): 0.9
- Activity (Mus musculus [10]): 0.4
- Activity (Mus musculus [11]): 6.55
- Activity (Mus musculus [12]): 1.3
- Activity (Mus musculus [14]): 51
- Activity (Mus musculus [15]): 86.3
- Activity (Mus musculus [17]): 3.6
- Activity (Mus musculus [18]): 5
- Relative activity (CC-B): 31
- Activity (Mus musculus [20]): 1.3
- Activity (Mus musculus [22]): 0.3
- Activity (Mus musculus [23]): 41
- Activity (Mus musculus [24]): 1.9
- Max tolerated dose (Mus musculus [25]): >4.9 mg/kg
- Dose (Mus musculus [26]): 280.8 mg/kg
- Activity (Mus musculus [28]): 0.4
- Activity (Mus musculus [29]): 1.9
- Dose (Mus musculus [30]): 190.2 mg/kg
- Activity (Mus musculus [31]): 1.5
- Activity (Mus musculus [32]): 192
- Activity (Mus musculus [33]): 7.1
- Activity (Mus musculus [34]): 115
- Activity (Mus musculus [35]): 134.8
- Max tolerated dose (Mus musculus [36]): 7.4 mg/kg
- Max tolerated dose (Mus musculus [37]): 9.4 mg/kg
- Max tolerated dose (Mus musculus [38]): 6.3 mg/kg
- Activity (Mus musculus [39]): 3.4
